Screening data from PubChem BioAssay.
A selection: hits, their analogues and other compounds. The true share with any hit is near 2.7%.
ARFGAP1 inh: rat ARFGAP1 inhibition; inhibition, % at 16.5 µM; AID 651572; 360,000 compounds, 0.26% hits; Q62848; Arfgap1-stimulated ARF1 GTP hydrolysis, GDP FP detection;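 active = inhibition above a per-plate limit, mean inhibition of low control wells plus 3 SD, cut at about 25% in these data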;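 also: 0% = DMSO wells with enzyme and 100% = wells lacking Arfgap1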
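System: truncated rat Arfgap1 GAP domain / Benchmarks: high control wells lacking Arfgap1, low control full reaction with DMSO / Times: compound-enzyme preincubation 20 min, reaction 120 min, detection 60 min, 25 °C / Repeats: one replicate per compound / Also added: human ARF1(Δ1-17)-GTP substrate / Measured by: Tracer-displacement fluorescence polarization with EDTA stop, 620/688 nm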
PAFAH2 inh: inhibitors of human PAFAH2 | recombinant PAFAH2, FP-rhodamine activity probe, fluorescence polarization | inhibition, % at 3.39 µM | 340,000 compounds, 0.99% hits;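 active = inhibition above the mean over all tested compounds plus 3 SD, cut at about 30% in these data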;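 also: inhibitors block probe labeling of enzyme so polarization drops; 0% = enzyme with DMSO and 100% = wells lacking PAFAH2 protein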
ASAP1 inh: ASAP1 ArfGAP inhibition | Q9ULH1 | ASAP1-stimulated ARF1 GTP hydrolysis, GDP FP detection | inhibition, % at 16.5 µM | 360,000 compounds, 0.19% hits | AID 624377; in the data active = inhibition above about 25%;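 also: 0% = vehicle with enzyme and substrate and 100% = no enzyme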
Target sequence (Q9ULH1 325-724 limits assumed): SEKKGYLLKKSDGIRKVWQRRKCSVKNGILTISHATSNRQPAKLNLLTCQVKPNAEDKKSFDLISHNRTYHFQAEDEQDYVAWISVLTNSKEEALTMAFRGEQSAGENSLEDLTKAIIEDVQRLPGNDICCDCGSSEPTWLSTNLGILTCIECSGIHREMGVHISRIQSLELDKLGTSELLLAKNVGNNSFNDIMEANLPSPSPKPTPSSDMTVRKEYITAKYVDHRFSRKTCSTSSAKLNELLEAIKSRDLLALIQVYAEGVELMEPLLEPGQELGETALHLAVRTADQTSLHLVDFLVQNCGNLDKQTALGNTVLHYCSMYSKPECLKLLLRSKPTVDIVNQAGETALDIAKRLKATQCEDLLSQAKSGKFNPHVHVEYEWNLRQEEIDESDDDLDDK
PAFAH1B2 inh: PAFAH1B2 (human) inhibition | P68402 | recombinant PAFAH1B2, FP-rhodamine activity probe, fluorescence polarization | inhibition, % at 3.39 µM | 340,000 compounds, 1.2% hits;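 active = inhibition above the mean of all tested compounds plus 3 SD, cut at about 24% in these data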;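 also: 0% = enzyme with DMSO and 100% = wells lacking PAFAH1B2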
Target sequence (P68402 whole entry, looked up): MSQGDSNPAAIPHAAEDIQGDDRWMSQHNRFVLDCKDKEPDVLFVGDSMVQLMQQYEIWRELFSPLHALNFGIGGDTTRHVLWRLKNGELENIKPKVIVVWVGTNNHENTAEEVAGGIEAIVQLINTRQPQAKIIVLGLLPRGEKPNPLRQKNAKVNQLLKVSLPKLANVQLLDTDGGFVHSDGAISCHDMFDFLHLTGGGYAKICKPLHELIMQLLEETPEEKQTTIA
PAFAH1B3 inh: inhibitors of human PAFAH1B3. recombinant PAFAH1B3, FP-rhodamine probe, fluorescence polarization. Q15102. inhibition, % at 3.39 µM. 340,000 compounds, 0.28% hits;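 active = inhibition above the screen-wide average of all tested compounds plus 3 SD, cut at about 25% in these data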;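 also: 0% = enzyme with DMSO only and 100% = wells lacking PAFAH1B3 protein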
pPAFAH inh: pPAFAH (human) enzyme inhibition; 330,000 compounds, 1.5% hits; Q13093; AID 463082; inhibition, % at 3.39 µM; recombinant pPAFAH, FP-rhodamine probe fluorescence polarization;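 active = inhibition above the mean inhibition across the screen plus 3 SD, cut at about 25% in these data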;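 also: inhibitors block binding of the rhodamine activity-based probe so polarization drops; 0% = enzyme with DMSO and 100% = wells lacking pPAFAH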
Active calls of the source: *.

`O=C1C2CCCN2C(=O)N1CCCN1CCN(c2ccc([N+](=O)[O-])cc2)CC1` (stereo not drawn) gave ARFGAP1 inh 6, PAFAH2 inh -4, ASAP1 inh -9, PAFAH1B2 inh 0, PAFAH1B3 inh 4 and pPAFAH inh 29*.
For CC(C)(C)CNC(=O)c1cccc2c1C(=O)c1ccc(-c3cc4ccccc4o3)cc1S2(=O)=O the results were ARFGAP1 inh 12, PAFAH2 inh -3, ASAP1 inh -7, PAFAH1B2 inh 4, PAFAH1B3 inh -6 and pPAFAH inh -3.
For CN(C)S(=O)(=O)c1cccc(NC(=S)NC(=O)c2ccco2)c1 the results were ARFGAP1 inh 0, PAFAH2 inh 1, ASAP1 inh 2, PAFAH1B2 inh -1 and PAFAH1B3 inh 4.
O=C(COC(=O)c1cccc([N+](=O)[O-])c1)NCc1cccs1 was read as ARFGAP1 inh -6, PAFAH2 inh 5, ASAP1 inh -5, PAFAH1B2 inh 3, PAFAH1B3 inh 1 and pPAFAH inh 10.
`O=C(C(c1ccccc1)c1ccccc1)N1CCN(Cc2ccc(Br)cc2)CC1` gave ARFGAP1 inh -7, PAFAH2 inh -4, ASAP1 inh 12, PAFAH1B2 inh 24*, PAFAH1B3 inh 4 and pPAFAH inh -1.
Screening O=C(NCc1ccc2c(c1)OCO2)c1ccc(CSCc2ccc(Cl)cc2)o1 returned ARFGAP1 inh 8, PAFAH2 inh 0, ASAP1 inh -1, PAFAH1B2 inh 26*, PAFAH1B3 inh 6 and pPAFAH inh 18.
`Cc1cccc(Nc2nnc(SC/C(O)=C(\C#N)c3nc4ccccc4[nH]3)s2)c1` gave ARFGAP1 inh -2, PAFAH2 inh -13, ASAP1 inh 11, PAFAH1B2 inh 20, PAFAH1B3 inh 16 and pPAFAH inh 25*.
`O=C1NC(=S)SC1=C1CCCC1` gave ARFGAP1 inh -6, PAFAH2 inh 4, ASAP1 inh -16, PAFAH1B2 inh 2, PAFAH1B3 inh -1 and pPAFAH inh 34*.
COc1ccc(-c2ccc(SCC(=O)Nc3cccc(C(C)=O)c3)nn2)cc1OC was read as ARFGAP1 inh 1, PAFAH2 inh 2, ASAP1 inh -2, PAFAH1B2 inh -3, PAFAH1B3 inh 5 and pPAFAH inh 1.
For Cc1nn(-c2ccccc2)c(C)c1/C=N/NC(=O)c1cc(C(C)(C)C)[nH]n1 the results were ARFGAP1 inh -4, PAFAH2 inh 9, ASAP1 inh 3, PAFAH1B2 inh 9, PAFAH1B3 inh 0 and pPAFAH inh 3.
`O=S(=O)(c1ccc(F)cc1)N1CCC2(CC1)OCCN2S(=O)(=O)c1cccs1` gave ARFGAP1 inh 9, PAFAH2 inh 8, ASAP1 inh 0, PAFAH1B2 inh 28*, PAFAH1B3 inh 1 and pPAFAH inh 14.
Screening CCOC(=O)N1CCC(N2CCN(S(=O)(=O)c3ccc(Cl)cc3)CC2)CC1 returned ARFGAP1 inh 9, PAFAH2 inh 5, ASAP1 inh -2, PAFAH1B2 inh 29*, PAFAH1B3 inh 0 and pPAFAH inh 0.
Screening O=C1Nc2cc(C(=O)N3CCN(c4ccccc4F)CC3)ccc2NC1CSCc1ccccc1F (stereo not drawn) returned pPAFAH inh 13.
Cc1ccc2c(c1)CO[C@]21O[C@H](CCO)C[C@H](O)[C@H]1O was read as ARFGAP1 inh -7 and ASAP1 inh -3.
Screening O=C(N[C@@H](Cc1cccnc1)C(=O)N1CCC[C@H]1C(=O)NCCc1ccccc1Cl)C1CC1 returned ARFGAP1 inh -11 and ASAP1 inh 5.
`O=C(CSCc1ccc(Cl)cc1)Nc1nccs1` gave ARFGAP1 inh 15, PAFAH2 inh 9, ASAP1 inh -2, PAFAH1B2 inh 28*, PAFAH1B3 inh 8 and pPAFAH inh 3.
`CCC(CO)Oc1cc(NCc2ccc(Cl)cc2)c2ncn(C(C)C)c2c1` (stereo not drawn) gave ARFGAP1 inh 7, PAFAH2 inh 6, ASAP1 inh -4, PAFAH1B2 inh 28*, PAFAH1B3 inh 7 and pPAFAH inh 8.
Screening O=C(Nc1ccccn1)C1(c2ccccc2)CCCC1 returned ARFGAP1 inh -3, PAFAH2 inh -4, ASAP1 inh 3, PAFAH1B2 inh 26*, PAFAH1B3 inh 2 and pPAFAH inh 1.
`O=C(COC(=O)c1cccnc1Nc1ccccc1F)NC1CC1` gave ARFGAP1 inh 6, PAFAH2 inh -1, ASAP1 inh -2, PAFAH1B2 inh 4, PAFAH1B3 inh 8 and pPAFAH inh 1.
For NC(=S)N=Nc1c(O)n(CCCl)c2ccc(Br)cc12 the results were ARFGAP1 inh 2, PAFAH2 inh 4, ASAP1 inh 6, PAFAH1B2 inh 32*, PAFAH1B3 inh 5 and pPAFAH inh 2.
Screening COc1ccc(S(=O)(=O)c2ccc(O)cc2)cc1 returned ARFGAP1 inh -9, PAFAH2 inh 4, ASAP1 inh -5, PAFAH1B2 inh 8, PAFAH1B3 inh 7 and pPAFAH inh 0.
Screening O=C(NCCN1CCC(n2c(=O)[nH]c3cc(Cl)ccc32)CC1)c1ccc(F)cc1 returned ARFGAP1 inh 7 and ASAP1 inh 5.
Screening COC(=O)c1sc(NC(=S)NNC(=O)c2c(Br)c(C)nn2C)c(C(=O)OC)c1C returned ARFGAP1 inh 9, PAFAH2 inh 30*, ASAP1 inh 16, PAFAH1B2 inh 7, PAFAH1B3 inh 13 and pPAFAH inh 20.
`O=C(CCn1nnc2ccccc21)Nc1nnc(Cc2ccccc2)s1` gave ARFGAP1 inh 5, PAFAH2 inh 14, ASAP1 inh 23, PAFAH1B2 inh 27*, PAFAH1B3 inh 8 and pPAFAH inh 8.
For N#C/C(=N\Nc1cccc(Cl)c1)C(=O)c1ccccc1 the results were ARFGAP1 inh -23, PAFAH2 inh 22, ASAP1 inh 12, PAFAH1B2 inh 2, PAFAH1B3 inh -3 and pPAFAH inh 26*.
`Brc1ccc(N/N=C(/N=Nc2nn[nH]n2)c2ccccc2)cc1` gave ARFGAP1 inh -1, PAFAH2 inh 44*, ASAP1 inh 5, PAFAH1B2 inh 21, PAFAH1B3 inh 23 and pPAFAH inh 61*.
Screening CCOC(=O)N1CCN(C(=O)C[C@H]2C[C@@]3(C(=O)OC)C(=C[C@H](COCc4ccccc4)O[C@@H]3C)N(CCC3=CCCCC3)C2=O)CC1 returned ARFGAP1 inh -6 and ASAP1 inh 4.
Screening CCCC(=O)NC(c1cccs1)c1cc(Cl)c2cccnc2c1O (stereo not drawn) returned ARFGAP1 inh -6, PAFAH2 inh 4, ASAP1 inh -5, PAFAH1B2 inh 4, PAFAH1B3 inh 10 and pPAFAH inh 33*.
For COc1ccc(Cl)cc1NC(=O)C1CC(c2ccccc2Cl)=NO1 (stereo not drawn) the results were ARFGAP1 inh 4 and ASAP1 inh -7.
Fc1ccc(-c2nc3c4ccccc4ccn3c2Cc2cccc(Cl)c2)cc1 was read as ARFGAP1 inh -19 and ASAP1 inh -3.
